Assay results reported in ChEMBL document CHEMBL4396890, “Synthesis, Biological Evaluation, Structure-Activity Relationship, and Mechanism of Action Studies of Quinoline-Metronidazole Derivatives Against Experimental Visceral Leishmaniasis” (J Med Chem, 2019).

How the values were obtained:
Leishmania donovani [1] = assay: Antileishmanial activity against Leishmania donovani MHOM/IN/80/Dd8 amastigotes harboring luciferase reporter gene infected in mouse J774 cells at 25 uM after 48 hrs by Steady-Glo luminescence assay relative to control; assay type: functional; conditions: MHOM/IN/80/Dd8, J774, 48 h
Summary of the method: (§1)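 Infection of J774 macrophages with L. donovani Dd8 promastigotes at a 1:8 cell:parasite ratio. Compounds were diluted 2-fold in RPMI over 3.125–100 μM final and applied for 48 h. Amastigote inhibition was read by luciferase (RLU) or by Giemsa count of amastigotes per 100 macrophages. IC50 was from dose–response; n = 3 independent experiments done in replicate.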

Leishmania donovani [2] = assay: Antileishmanial activity against Leishmania donovani MHOM/IN/80/Dd8 promastigotes harboring luciferase reporter gene at 50 uM after 48 hrs by Steady-Glo luminescence assay relative to control; assay type: functional; conditions: MHOM/IN/80/Dd8, 48 h
Summary of the method: (§2)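 Luciferase-expressing L. donovani Dd8 promastigotes were grown at 24 °C in M199 with 10% heat-inactivated FBS and G418 20 μg/mL. They were treated at varied concentrations for 24 and 48 h, and inhibition was read as relative luminescence units versus untreated control. IC50 was from dose–response; screening values are mean ± SD of at least three experiments in duplicate.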

Leishmania donovani [3] = assay: Antileishmanial activity against Leishmania donovani MHOM/IN/80/Dd8 amastigotes harboring luciferase reporter gene infected in mouse J774 cells at 50 uM after 48 hrs by Steady-Glo luminescence assay relative to control; assay type: functional; conditions: MHOM/IN/80/Dd8, J774, 48 h; summary of the method: as §1
Leishmania donovani [4] = assay: Antileishmanial activity against Leishmania donovani MHOM/IN/80/Dd8 promastigotes harboring luciferase reporter gene at 25 uM after 48 hrs by Steady-Glo luminescence assay relative to control; assay type: functional; conditions: MHOM/IN/80/Dd8, 48 h; summary of the method: as §2
Leishmania donovani [5] = assay: Induction of mitochondrial potential loss in Leishmania donovani MHOM/IN/80/Dd8 promastigotes assessed as shift in red to green fluorescence at 50 uM by JC1 dye-based flow cytometry (reference value: 7.37%); assay type: functional
[6] = Toxicity in BALB/c mouse infected with Leishmania donovani MHOM/IN/80/Dd8 promastigotes assessed as death at 25 mg/kg, po administered once daily for 5 days measured up to 7 days post dose; assay type: organism-based; conditions: in vivo
Summary of the method: (§3)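 BALB/c mice (20 ± 2 g) were infected by tail-vein injection of 2 × 10^7 stationary-phase promastigotes. From day 15 they were given miltefosine 25 mg/kg orally, suspended in triple-distilled water, daily for 5 days, and killed at day 7 post-treatment. Survival, health and body weight were monitored; 5 mice per group.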

[7] = Toxicity in BALB/c mouse infected with Leishmania donovani MHOM/IN/80/Dd8 promastigotes assessed as reduction in body weight at 50 mg/kg, ip administered once daily for 5 days measured up to 7 days post dose; assay type: organism-based; conditions: in vivo
Summary of the method: (§4)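 BALB/c mice (20 ± 2 g) were infected by tail-vein injection of 2 × 10^7 stationary-phase promastigotes. At day 15 they received ip doses in 8% DMSO/PBS for 5 consecutive days and were killed at day 7 post-treatment. Survival, general health and body weight were monitored; 5 mice per group.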

[8] = Toxicity in BALB/c mouse infected with Leishmania donovani MHOM/IN/80/Dd8 promastigotes assessed as death at 50 mg/kg, ip administered once daily for 5 days measured up to 7 days post dose; assay type: organism-based; conditions: in vivo; summary of the method: as §4
[9] = Toxicity in BALB/c mouse infected with Leishmania donovani MHOM/IN/80/Dd8 promastigotes assessed as effect on health at 50 mg/kg, ip administered once daily for 5 days measured up to 7 days post dose; assay type: organism-based; conditions: in vivo; summary of the method: as §4
[10] = Toxicity in BALB/c mouse infected with Leishmania donovani MHOM/IN/80/Dd8 promastigotes assessed as reduction in body weight at 25 mg/kg, po administered once daily for 5 days measured up to 7 days post dose; assay type: organism-based; conditions: in vivo; summary of the method: as §3
Leishmania donovani [11] = assay: Antileishmanial activity against Leishmania donovani MHOM/IN/80/Dd8 promastigotes infected in BALB/c mouse assessed as reduction in parasite load in spleen at 50 mg/kg, ip administered once daily for 5 days measured 7 days post dose by giemsa staining-based assay relative to control; assay type: functional; parameters: scale not given: the % may be the effect or the level left
Summary of the method: (§5)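 Hamster-passaged strain was transformed to promastigotes. Stationary-phase cells (2 × 10^7 in 0.2 mL PBS) were injected into the tail vein of BALB/c mice. From day 15 post-infection, mice received compound ip in 8% DMSO in PBS for 5 consecutive days, 5 mice per group. Mice were killed day 7 post-treatment. Liver and spleen burden was read from Giemsa-stained stamp smears as LDU.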

[12] = Toxicity in BALB/c mouse infected with Leishmania donovani MHOM/IN/80/Dd8 promastigotes assessed as effect on health at 12.5 to 200 mg/kg, ip administered once daily for 5 days measured up to 7 days post dose; assay type: organism-based; conditions: in vivo; summary of the method: as §4
[13] = Toxicity in BALB/c mouse infected with Leishmania donovani MHOM/IN/80/Dd8 promastigotes assessed as effect on health at 25 mg/kg, po administered once daily for 5 days measured up to 7 days post dose; assay type: organism-based; conditions: in vivo; summary of the method: as §3
[14] = Toxicity in BALB/c mouse infected with Leishmania donovani MHOM/IN/80/Dd8 promastigotes assessed as death at 12.5 to 200 mg/kg, ip administered once daily for 5 days measured up to 7 days post dose; assay type: organism-based; conditions: in vivo; summary of the method: as §4
[15] = Toxicity in BALB/c mouse infected with Leishmania donovani MHOM/IN/80/Dd8 promastigotes assessed as reduction in body weight at 12.5 to 200 mg/kg, ip administered once daily for 5 days measured up to 7 days post dose; assay type: organism-based; conditions: in vivo; summary of the method: as §4
Leishmania donovani [16] = assay: Antileishmanial activity against Leishmania donovani MHOM/IN/80/Dd8 promastigotes infected in BALB/c mouse assessed as reduction in parasite load in liver at 50 mg/kg, ip administered once daily for 5 days measured 7 days post dose by giemsa staining-based assay relative to control; assay type: functional; parameters: scale not given: the % may be the effect or the level left; summary of the method: as §5
Leishmania donovani [17] = assay: Antileishmanial activity against Leishmania donovani MHOM/IN/80/Dd8 amastigotes harboring luciferase reporter gene infected in mouse J774 cells after 48 hrs by Giemsa staining-based microscopic assay; assay type: functional, organism-based; conditions: MHOM/IN/80/Dd8, J774, 48 h; summary of the method: as §1
Leishmania donovani [18] = assay: Antileishmanial activity against Leishmania donovani MHOM/IN/80/Dd8 promastigotes infected in BALB/c mouse assessed as reduction in parasite load in spleen at 25 mg/kg, po administered once daily for 5 days measured 7 days post dose by giemsa staining-based assay relative to control; assay type: functional; parameters: scale not given: the % may be the effect or the level left
Summary of the method: (§6)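 Reference-drug arm of the same infection model (BALB/c mice, 15-day infection, 2 × 10^7 promastigotes iv). Drug was suspended in triple distilled water and given orally at 25 mg/kg/day for 5 days, 5 mice per group. Hepatic and splenic burden was taken at day 7 post-treatment by Giemsa stamp smears, as LDU.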

Leishmania donovani [19] = assay: Antileishmanial activity against Leishmania donovani MHOM/IN/80/Dd8 amastigotes harboring luciferase reporter gene infected in mouse J774 cells after 48 hrs by Steady-Glo luminescence assay; assay type: functional, organism-based; conditions: MHOM/IN/80/Dd8, J774, 48 h; summary of the method: as §1
[20] = Selectivity index, ratio of CC50 for mouse J774 cells to IC50 for antileishmanial activity against Leishmania donovani MHOM/IN/80/Dd8 harboring luciferase reporter gene
[21] = Selectivity index, ratio of CC50 for […] Vero cells to IC50 for antileishmanial activity against Leishmania donovani MHOM/IN/80/Dd8 harboring luciferase reporter gene; assay type: toxicity
Summary of the method: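 J774 macrophages and Vero cells were exposed to 12.5–400 μM for 48 h, with viability by MTT. CC50 was derived, and SI was calculated as CC50 divided by anti-amastigote IC50 in each cell type.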

Leishmania donovani [22] = assay: Antileishmanial activity against Leishmania donovani MHOM/IN/80/Dd8 promastigotes infected in BALB/c mouse assessed as reduction in parasite load in liver at 25 mg/kg, po administered once daily for 5 days measured 7 days post dose by giemsa staining-based assay relative to control; assay type: functional; parameters: scale not given: the % may be the effect or the level left; summary of the method: as §6

## Cc1ncc([N+](=O)[O-])n1CCOc1ccc(-c2cc(-c3ccccc3F)c3cc(Cl)ccc3n2)cc1
Leishmania donovani [1]
  inhibition at 25 µM: 23.4%
Leishmania donovani [2]
  inhibition at 50 µM: 59.1%
Leishmania donovani [3]
  inhibition at 50 µM: 63.6%
Leishmania donovani [4]
  inhibition at 25 µM: 34.4%

## N#CC(C#N)=NNc1cccc(Cl)c1 [CARBONYL CYANIDE M-CHLOROPHENYLHYDRAZONE]
Leishmania donovani [5]
  Activity: 95.49%

## Cc1ncc([N+](=O)[O-])n1CCOc1ccc(-c2cc(-c3ccccc3)c3cc(Cl)ccc3n2)cc1
Leishmania donovani [1]
  inhibition at 25 µM: 34.2%
Leishmania donovani [2]
  inhibition at 50 µM: 65.8%
Leishmania donovani [3]
  inhibition at 50 µM: 64.4%
Leishmania donovani [4]
  inhibition at 25 µM: 45.3%

## c1ccc2ncccc2c1 [QUINOLINE]
Leishmania donovani [1]
  inhibition at 25 µM: 64.5%
Leishmania donovani [2]
  inhibition at 50 µM: 80.2%
Leishmania donovani [3]
  inhibition at 50 µM: 83.6%
[6]
  Activity: Non-Toxic
[7]
  Activity: Non-Toxic
[8]
  Activity: Non-Toxic
[9]
  Activity: Non-Toxic
[10]
  Activity: Non-Toxic
Leishmania donovani [11]
  Activity: 55.2%
[12]
  Activity: Non-Toxic
[13]
  Activity: Non-Toxic
[14]
  Activity: Non-Toxic
[15]
  Activity: Non-Toxic
Leishmania donovani [4]
  inhibition at 25 µM: 42.4%
Leishmania donovani [16]
  Activity: 58.2%

## CCCCCCCCCCCCCCCCOP(=O)([O-])OCC[N+](C)(C)C [MILTEFOSINE]
Leishmania donovani [1]
  inhibition at 25 µM: 98.3%
Leishmania donovani [2]
  inhibition at 50 µM: 99.5%
Leishmania donovani [17]
  IC50: 9.59 µM
Leishmania donovani [18]
  Activity: >98%
Leishmania donovani [3]
  inhibition at 50 µM: 99.2%
Leishmania donovani [19]
  IC50: 9.59 µM
[6]
  Activity: Non-Toxic
[20]
  selectivity ratio: 5.8
[10]
  Activity: Non-Toxic
[21]
  selectivity ratio: 5.3
[13]
  Activity: Non-Toxic
Leishmania donovani [4]
  inhibition at 25 µM: 97.2%
Leishmania donovani [22]
  Activity: >98%

## Cc1ncc([N+](=O)[O-])n1CCOc1cccc(-c2cc(-c3ccccc3)c3ccccc3n2)c1
Leishmania donovani [1]
  inhibition at 25 µM: 31.2%
Leishmania donovani [2]
  inhibition at 50 µM: 63%
Leishmania donovani [3]
  inhibition at 50 µM: 66.4%
Leishmania donovani [4]
  inhibition at 25 µM: 43%

## Cc1ncc([N+](=O)[O-])n1CCO [METRONIDAZOLE]
Leishmania donovani [1]
  inhibition at 25 µM: 31.2%
Leishmania donovani [2]
  inhibition at 50 µM: 62.2%
Leishmania donovani [3]
  inhibition at 50 µM: 68.1%
[6]
  Activity: Non-Toxic
[7]
  Activity: Non-Toxic
[8]
  Activity: Non-Toxic
[9]
  Activity: Non-Toxic
[10]
  Activity: Non-Toxic
Leishmania donovani [11]
  Activity: 36.6%
[12]
  Activity: Non-Toxic
[13]
  Activity: Non-Toxic
[14]
  Activity: Non-Toxic
[15]
  Activity: Non-Toxic
Leishmania donovani [4]
  inhibition at 25 µM: 41.3%
Leishmania donovani [16]
  Activity: 40.8%
